Key:
[1] = Concentration required to reduce plating efficiency to 10 percent of controls, under hypoxic conditions in mouse SCCVII tumor cells.; format: functional, SCC-7
In short: (§1)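 SCCVII cells plated in glass dishes (2×10^5 to 1×10^6 per dish) 1–2 days ahead. Drug freshly dissolved, given in complete medium for 1 h at 37 °C with shaking. Hypoxia (<200 ppm O2) by repeated evacuation/flushing with 95% N2 + 5% CO2; aerobic controls flushed with 95% air + 5% CO2. Cells washed, trypsinized, replated. Crystal violet stain after 10–14 days, >50-cell colonies scored. C10 is the concentration giving 10% of control plating efficiency.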

[2] = Intraexperimental ratio of hypoxic TPZ C10 to hypoxic BTO C10 in mouse SCCVII tumor cells.; format: functional, SCC-7
In short: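 Computed within each experiment from the clonogenic SCCVII assay (1 h drug exposure, hypoxia <200 ppm O2 by gas evacuation/flushing, colony counting after 10–14 days). RHT = C10 of TPZ under hypoxia divided by C10 of the analogue under hypoxia.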

[3] = Concentration required to reduce plating efficiency to 10 percent of controls, under aerobic conditions in mouse SCCVII tumor cells.; format: functional, SCC-7; in short: as §1
[4] = Intraexperimental difference between the hypoxic and aerobic cytotoxicity; format: functional
In short: (§2)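 Clonogenic SCCVII survival after 1 h drug exposure at 37 °C, either hypoxic (<200 ppm O2, 95% N2/5% CO2) or aerobic (95% air/5% CO2). Colonies of >50 cells counted after 10–14 days. HCR = aerobic C10 / hypoxic C10, with both values from the same experiment.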

[5] = Interexperimental difference between the hypoxic and aerobic cytotoxicity using murine SCCVII cell line; format: functional, SCC-7
HT-29 [6] = assay: Inhibitory concentration against human adenocarcinoma HT-29 cell line under hypoxic condition; format: functional, cell-based
In short: (§3)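 SRB proliferation assay in 96-well plates. SCCVII (200 cells) or HT-29 (1000 cells) seeded in αMEM + 10% FCS with glucose (17 mM final) and 100 μM 2'-deoxycytidine, then attached for 3 h. Cells exposed for 4 h at 37 °C to 2-fold serial dilutions in triplicate, either oxic (20% O2, 5% CO2) or in an anaerobic chamber (<0.001% O2). After washing, cells grew for 5 (oxic) or 6 (anoxic) days before SRB staining. IC50 values are the mean of three independent experiments.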

[7] = Intraexperimental difference between the hypoxic and aerobic cytotoxicity in mouse SCCVII tumor cells; format: functional, SCC-7; in short: as §2
SCC-7 [8] = assay: Interexperimental ratio of hypoxic TPZ C10 to hypoxic BTO C10 using murine SCCVII cell line; format: functional, Mus musculus
SCC-7 [9] = assay: Inhibitory concentration against murine SCCVII cell line under aerobic condition; format: functional, cell-based; conditions: Mus musculus; in short: as §3
HT-29 [10] = assay: Interexperimental ratio of hypoxic TPZ C10 to hypoxic BTO C10 using human adenocarcinoma HT-29 cell line; format: functional
SCC-7 [11] = assay: Inhibitory concentration against murine SCCVII cell line under hypoxic condition; format: functional, cell-based; conditions: Mus musculus; in short: as §3
[12] = Interexperimental difference between the hypoxic and aerobic cytotoxicity using human adenocarcinoma HT-29 cell line; format: functional
HT-29 [13] = assay: Inhibitory concentration against human adenocarcinoma HT-29 cell line under aerobic condition; format: functional, cell-based; in short: as §3
[14] = Partition coefficient (logP); format: physicochemical; conditions: octanol/water
In short: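 Octanol/water partition at pH 7.4, measured by low-volume shake flask. Drug in both the octanol and buffer phases quantified by HPLC.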

Structure (SMILES)	C10 [1]	RHT [2]	C10 [3]	HCR [4]	HCR [5]	IC50 (HT-29 [6])	HCR [7]	RHT (SCC-7 [8])	IC50 (SCC-7 [9])	RHT (HT-29 [10])	IC50 (SCC-7 [11])	HCR [12]	IC50 (HT-29 [13])	logP [14]
CS(=O)(=O)c1ccc2c(c1)[n+]([O-])c(N)n[n+]2[O-]	26.1 µM	0.39	<274 µM	<10.5										
Nc1n[n+]([O-])c2ccc(F)cc2[n+]1[O-]	10.2 µM	1	114 µM	11.2										
Nc1n[n+]([O-])c2ccc(Cl)cc2[n+]1[O-]	6.47 µM	1.6	140 µM		22.5	1.3 µM	21.6	2.4	21.1 µM	4.1	0.98 µM	33	41.2 µM	
Nc1n[n+]([O-])c2ccccc2[n+]1[O-] [TIRAPAZAMINE]	10.2 µM	1	2644 µM		32.9	5.3 µM	258	1	71.7 µM	1	2.4 µM	37	196 µM	-0.34
CN(C)c1cccc2c1[n+]([O-])c(N)n[n+]2[O-]	25.8 µM	0.39	30.5 µM		0.18	23.3 µM	1.2	0.2	2.1 µM	0.2	12.2 µM	0.18	4.2 µM	
COc1ccc2c(c1)[n+]([O-])c(N)n[n+]2[O-]	127 µM	0.08												
COc1ccc2c(c1)[n+]([O-])nc(N)[n+]2[O-]	19.3 µM	0.53	1934 µM	100										
COc1cccc2c1[n+]([O-])c(N)n[n+]2[O-]	58 µM	0.18	47.9 µM	0.83										
Cc1cccc2c1[n+]([O-])c(N)n[n+]2[O-]	38.1 µM	0.27	< 381 µM	<10										
CCCCS(=O)(=O)c1ccc2c(c1)[n+]([O-])nc(N)[n+]2[O-]	7.76 µM	1.3	>89.6 µM	>11.5										
Cc1cccc2c1[n+]([O-])nc(N)[n+]2[O-]	24.7 µM	0.41	2538 µM	102.9										0.24
Nc1n[n+]([O-])c2ccc(C(F)(F)F)cc2[n+]1[O-]	8.23 µM	1.2	110 µM	13.3										
CCN(CC)c1cccc2c1[n+]([O-])c(N)n[n+]2[O-]	67.7 µM	0.15	58.7 µM	0.87										
CCN(CC)c1ccc2c(c1)[n+]([O-])c(N)n[n+]2[O-]	>50.8 µM	<0.2	>1269 µM											
Nc1n[n+]([O-])c2c(F)cccc2[n+]1[O-]	10.2 µM	1	132 µM		13.9	2.1 µM	13	1.9	23.7 µM	2.5	1.2 µM	4.1	8.7 µM	
CN(C)c1ccc2c(c1)[n+]([O-])nc(N)[n+]2[O-]	237 µM	0.043	3159 µM	13.3										
Nc1n[n+]([O-])c2cc([N+](=O)[O-])ccc2[n+]1[O-]	5.37 µM	1.9	36.3 µM		4.1	0.79 µM	6.8	3.4	2.8 µM	6.7	0.7 µM	14.8	14.1 µM	

Structure (SMILES)	C10 [1]	RHT [2]	C10 [3]	HCR [4]	HCR [5]	IC50 (HT-29 [6])	HCR [7]	RHT (SCC-7 [8])	IC50 (SCC-7 [9])	RHT (HT-29 [10])	IC50 (SCC-7 [11])	HCR [12]	IC50 (HT-29 [13])	logP [14]
Nc1n[n+]([O-])c2c(C(F)(F)F)cccc2[n+]1[O-]	5.56 µM	1.8	626 µM	112.5										0.53
Nc1n[n+]([O-])c2c(Cl)cccc2[n+]1[O-]	2.58 µM	3.9	102 µM		15.9	0.55 µM	39.4	5.2	8.2 µM	9.6	0.45 µM		7.7 µM	0.17
CS(=O)(=O)c1cccc2c1[n+]([O-])nc(N)[n+]2[O-]	50.8 µM	0.2	338 µM		1.6	15.1 µM	6.7	0.2	15.5 µM	0.4	9.7 µM	4.5	69.8 µM	-1.38
CCCCS(=O)(=O)c1ccc2c(c1)[n+]([O-])c(N)n[n+]2[O-]	16.2 µM	0.63	<102 µM	<6.3										
CN(C)c1cccc2c1[n+]([O-])nc(N)[n+]2[O-]	157 µM	0.065	2769 µM	17.6										
Nc1n[n+]([O-])c2cccc(Cl)c2[n+]1[O-]	7.46 µM	1.4	10.2 µM	1.4										0.07
CCN(CC)c1cccc2c1[n+]([O-])nc(N)[n+]2[O-]	114 µM	0.089	1904 µM	16.7										0.82
Nc1n[n+]([O-])c2cc(F)ccc2[n+]1[O-]	5.41 µM	1.9	381 µM		19.3	1.87 µM	70.3	2.2	17.6 µM	2.8	1.1 µM	21.7	47.8 µM	
Cc1ccc2c(c1)[n+]([O-])c(N)n[n+]2[O-]	17.4 µM	0.58	2901 µM		42.6		166.7	0.4	217 µM	0.4	5.6 µM		469 µM	0.21
COc1cccc2c1[n+]([O-])nc(N)[n+]2[O-]	25.4 µM	0.4	>135 µM		25.7	28.8 µM	>5.3	0.2	288 µM	0.2	13.5 µM	21.9	624 µM	
Nc1n[n+]([O-])c2cc(Cl)ccc2[n+]1[O-]	9.48 µM	1.1	271 µM		20.4	0.73 µM	28.6	3.9	12.2 µM	7.2	0.61 µM		19.8 µM	0.46
CN(C)c1ccc2c(c1)[n+]([O-])c(N)n[n+]2[O-]	>440 µM	<0.023	440 µM	<1										
CCCCS(=O)(=O)c1cccc2c1[n+]([O-])nc(N)[n+]2[O-]	8.31 µM	1.2	175 µM	21.1										
CS(=O)(=O)c1ccc2c(c1)[n+]([O-])nc(N)[n+]2[O-]	31.7 µM	0.32	251 µM	7.9										-1.15
Nc1n[n+]([O-])c2cccc(F)c2[n+]1[O-]	10.2 µM	1	<76.1 µM	<7.5										
CCN(CC)c1ccc2c(c1)[n+]([O-])nc(N)[n+]2[O-]	>72.5 µM	<0.14	> 725 µM											
Cc1ccc2c(c1)[n+]([O-])nc(N)[n+]2[O-]	16.2 µM	0.63	2031 µM	125										0.13

Reference: ChEMBL document CHEMBL1145015, “Structure-activity relationships of 1,2,4-benzotriazine 1,4-dioxides as hypoxia-selective analogues of tirapazamine” (J Med Chem, 2003)
